One experiment concerns DNA. As to the kind of experiment: Binding affinity to calf thymus DNA assessed as change in thermal stability at pH 7.0 after 18 hrs by thermal denaturation assay. In kind it is nucleic-acid assay. To be noted: Bos taurus. Put shortly: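 CT-DNA duplex at 100 µM (in phosphate) with ligand at 20 µM (1:5 ligand/DNA molar ratio) in 10 mM sodium phosphate, 1 mM EDTA, pH 7.00; compound added from concentrated MeOH solution. Incubated at 37 °C for 18 h. Absorbance at 260 nm followed while heating at 1 °C/min over 40–90 °C. Tm taken from dA260/dT derivative maxima; ΔTm relative to DNA alone.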

In experiment [1] the target is T1, Type II restriction enzyme BamHI (Bacillus amyloliquefaciens) (UniProt P23940).
T1 sequence (whole entry): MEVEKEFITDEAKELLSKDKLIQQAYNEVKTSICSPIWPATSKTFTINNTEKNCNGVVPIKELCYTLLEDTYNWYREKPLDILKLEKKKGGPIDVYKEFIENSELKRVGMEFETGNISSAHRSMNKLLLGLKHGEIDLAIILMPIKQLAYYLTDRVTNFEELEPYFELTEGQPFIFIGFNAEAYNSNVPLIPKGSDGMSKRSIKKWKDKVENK
The experiment in a line: Inhibition of BamH1 assessed as inhibition of pBR322 DNA cleavage. An outline of the steps:
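PBD stocks were 100 μM in DMSO. Plasmid pBR322 (500 ng, single BamHI site) was preincubated with compound in 16 μL for 16 h at 37 °C. BamHI (20 U) and its buffer were then added to 20 μL, and digestion ran 1 h at 37 °C. Cut and uncut forms were resolved on 1% agarose in TAE (80 V, 2 h) and stained with ethidium bromide.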

For a further experiment, the system named is MCF7. As to the kind of experiment: Cytotoxicity against human MCF7 cells after 48 hrs by SRB method. The following applies: MCF7, 48 h. Background: In SRB staining, fixed cells bind dye roughly in proportion to their protein.
The nature of experiment [2]: Cytotoxicity against human DWD cells after 48 hrs by SRB method.
For a further experiment, the system named is KB. The experiment in a line: Cytotoxicity against human KB cells after 48 hrs by SRB method.
Another experiment deals with SiHa. As to the kind of experiment: Cytotoxicity against human SiHa cells after 48 hrs by SRB method.
The nature of experiment [3]: Cytotoxicity against human prostate cancer cells after 24 hrs by SRB method. In kind it is functional. The following applies: Cancer cell lines.
For the next experiment, the system named is A2780. The experiment in a line: Cytotoxicity against human A2780 cells after 48 hrs by SRB method. The following applies: A2780, 48 h.
The nature of experiment [4]: Cytotoxicity against human GURAV cells after 48 hrs by SRB method.
Experiment [5] can be described thus: Cytotoxicity against human breast cancer cells after 24 hrs by SRB method. To be noted: Cancer cell lines. Type of experiment: functional.
In another experiment the test system is A549. As to the kind of experiment: Cytotoxicity against human A549 cells after 48 hrs by SRB method. To be noted: A549, 48 h.
For the next experiment, the system named is PC-3. The experiment in a line: Cytotoxicity against human PC3 cells after 48 hrs by SRB method. To be noted: PC-3, 48 h.
Experiment [6] deals with CCRF-CEM. As to the kind of experiment: Cytotoxicity against human CCRF-CEM cells after 48 hrs by SRB method. The following applies: read-out: pLC50 (the source's name) (converted).
For another experiment, the system named is RPMI-8226. The experiment in a line: Cytotoxicity against human RPMI8226 cells after 24 hrs by SRB method. Type of experiment: functional. To be noted: RPMI-8226, 24 h.
Experiment [7] can be described thus: Cytotoxicity against human melanoma cancer cells after 24 hrs by SRB method. Type of experiment: functional. To be noted: Melanoma cell.
Another experiment concerns COLO 205. As to the kind of experiment: Cytotoxicity against human Colo205 cells after 48 hrs by SRB method. The following applies: COLO 205, 48 h.
Experiment [8] can be described thus: Cytotoxicity against human leukemia cells after 24 hrs by SRB method. In kind it is functional. The following applies: Leukemia cell, read-out: pTGI (converted).
Experiment [9] is described as follows: Cytotoxicity against human colon cancer cells after 24 hrs by SRB method. Type of experiment: functional. To be noted: Cancer cell lines.
Experiment [10] is described as follows: Cytotoxicity against human lung cancer cells after 24 hrs by SRB method. In kind it is functional. To be noted: Cancer cell lines.
In a further experiment the test system is MOLT-4. The experiment in a line: Cytotoxicity against human MOLT4 cells after 24 hrs by SRB method. In kind it is functional. The following applies: MOLT-4, 24 h.
A short description of experiment [11]: Cytotoxicity against human CNS cancer cells after 48 hrs by SRB method. To be noted: Cancer cell lines.
Experiment [12] can be described thus: Cytotoxicity against human ovarian cancer cells after 24 hrs by SRB method. In kind it is functional. To be noted: Cancer cell lines.
A short description of experiment [13]: Cytotoxicity against human renal cancer cells after 24 hrs by SRB method. Type of experiment: functional. To be noted: Cancer cell lines.
The nature of experiment [14]: Cytotoxicity against human leukemia cells after 48 hrs by SRB method. To be noted: Leukemia cell.
For experiment [15], the system named is CCRF-CEM. As to the kind of experiment: Cytotoxicity against human CCRF-CEM cells after 24 hrs by SRB method. In kind it is functional.
The subject of another experiment is SR. As to the kind of experiment: Cytotoxicity against human SR cells after 24 hrs by SRB method. In kind it is functional.
A further experiment deals with HL-60. The experiment in a line: Cytotoxicity against human HL60 cells after 48 hrs by SRB method. The following applies: HL-60, 48 h.
For the next experiment, the system named is K562. The experiment in a line: Cytotoxicity against human K562 cells after 48 hrs by SRB method. To be noted: K562, 48 h.
Where [16] appears, read: read-out: pLC50 (the source's name) (converted).

SMILES strings stand for the structures. Active and inactive are the calls of the source. The calls are words filed in the database; no cut-off is given here.

The text below walks through data of ChEMBL document CHEMBL1157149, “Phosphonate-linked pyrrolo[2,1-c][1,4]benzodiazepine conjugates: synthesis, DNA-binding affinity and cytotoxicity” (2008).

As to `COc1cc2c(cc1OCCCN1CCN(C)CC1)N=C[C@@H]1CCCN1C2=O`, the ΔTm in the experiment on DNA was determined as 6.9 °C.

For `CCOP(=O)(CCN1CCN(CCCOc2cc3c(cc2OC)C(=O)N2CCC[C@H]2C=N3)CC1)OCC`, the shift in melting temperature (ΔTm) in the experiment with DNA is 9 °C. Also, the outcome in experiment [1] was Active.

On to `COc1cc2c(cc1O)N=C[C@@H]1CCCN1C2=O`, for which the thermal shift (ΔTm) in the experiment on DNA worked out at 0.7 °C.

`CCOP(=O)(CCCOc1cc2c(cc1OC)C(=O)N1CCC[C@H]1C=N2)OCC`: the 50% growth inhibitory concentration (GI50) in the experiment on MCF7 is 2.02 µM; in experiment [2] it was 2.2 µM; in the experiment with KB, 2.11 µM; in the experiment on SiHa it was 2.1 µM. The shift in melting temperature (ΔTm) in the experiment with DNA came to 4.5 °C.

For the molecule `CCOP(=O)(CCN1CCN(CCCCCOc2cc3c(cc2OC)C(=O)N2CCC[C@H]2C=N3)CC1)OCC`, the GI50 is 2.01 µM in the experiment on MCF7; 17.8 µM in experiment [3]; 0.17 µM in the experiment with A2780; 0.17 µM in experiment [4]; 5.62 µM in experiment [5]; 2.64 µM with A549. Also, the GI50 with PC-3 was 1.98 µM; with RPMI-8226, 2.29 µM; in [7], 7.76 µM; in the experiment on COLO 205, 1.87 µM; in experiment [9] it was 10 µM; in the experiment with KB, 1.92 µM. Besides, the GI50 is 10 µM in experiment [10]; 0.21 µM with SiHa; 2.14 µM in the experiment with MOLT-4; 3.02 µM in experiment [11]; 13.8 µM in experiment [12]; 9.77 µM in [13]. For the same molecule, the GI50 was 1.95 µM in [14]; 1.91 µM with CCRF-CEM [15]; 1.38 µM in the experiment on SR; 1.82 µM in the experiment on HL-60; 2.34 µM with K562. Further, the CC50 in experiment [3] (setting [16]) is 100 µM; in experiment [5] (setting [16]) it was 95.5 µM; in the experiment with CCRF-CEM [6] it was more than 100 µM; in the experiment with RPMI-8226 (setting [16]) it was more than 100 µM; in experiment [7] (setting [16]), 81.3 µM; in experiment [9] (setting [16]), 93.3 µM. The CC50 in experiment [10] (setting [16]) was 100 µM; with MOLT-4 (setting [16]), more than 100 µM; in [11] (setting [16]) it was 89.1 µM; in experiment [12] (setting [16]) it was 100 µM; in experiment [13] (setting [16]) it was 95.5 µM; in experiment [14] (setting [16]), 100 µM. The CC50 with SR (setting [16]) was 30.9 µM; with HL-60 (setting [16]), more than 100 µM; in the experiment with K562 (setting [16]), more than 100 µM. The TGI was 63.1 µM in [3] (read-out: pTGI (converted)); 33.1 µM in experiment [5] (read-out: pTGI (converted)); 30.2 µM in [7] (read-out: pTGI (converted)); 12.3 µM in experiment [8]; 46.8 µM in experiment [9] (read-out: pTGI (converted)); 45.7 µM in experiment [10] (read-out: pTGI (converted)). Further, the TGI in the experiment on MOLT-4 (read-out: pTGI (converted)) is 6.31 µM; in experiment [11] (read-out: pTGI (converted)), 30.2 µM; in experiment [12] (read-out: pTGI (converted)), 55 µM; in experiment [13] (read-out: pTGI (converted)), 53.7 µM; in the experiment on SR (read-out: pTGI (converted)), 4.27 µM; in the experiment on HL-60 (read-out: pTGI (converted)) it was 8.32 µM. Moreover, the TGI in the experiment with K562 (read-out: pTGI) was more than 100 µM. Besides, the shift in melting temperature (ΔTm) in the experiment with DNA turned out to be 7.2 °C. Also, the result in experiment [1] was Active.

For `COc1cccc2c1C(=O)c1c(O)c3c(c(O)c1C2=O)C[C@@](O)(C(=O)CO)C[C@@H]3O[C@H]1C[C@H](N)[C@H](O)[C@H](C)O1` [DOXORUBICIN], the concentration for 50% growth inhibition (GI50) is 0.18 µM in the experiment with MCF7; 0.17 µM with A2780; 0.17 µM in [4]; 0.11 µM in [2]; 0.14 µM in the experiment with COLO 205; 0.17 µM with KB. Growth with SiHa was halved (GI50) at 0.18 µM.

In the case of `CCOP(=O)(CCCN1CCN(CCCOc2cc3c(cc2OC)C(=O)N2CCC[C@H]2C=N3)CC1)OCC`, in the experiment on DNA, the ΔTm amounted to 9.9 °C. Further, the outcome in experiment [1] was Active.

Regarding `CCOP(=O)(CCCN1CCN(CCCCOc2cc3c(cc2OC)C(=O)N2CCC[C@H]2C=N3)CC1)OCC`, the thermal shift (ΔTm) with DNA was determined as 7.1 °C.

For the molecule `CCOP(=O)(CCCN1CCN(CCCCCOc2cc3c(cc2OC)C(=O)N2CCC[C@H]2C=N3)CC1)OCC`, the GI50 with MCF7 came to 2.21 µM; in the experiment on A2780 it was 2.02 µM; in experiment [4], 2.18 µM; with PC-3, 30.5 µM; in experiment [2], 0.18 µM; with COLO 205, 2.39 µM. The same molecule registered a concentration for 50% growth inhibition (GI50) in the experiment on SiHa of 2.46 µM. The shift in melting temperature (ΔTm) with DNA came out at 10 °C. Further, the outcome in [1] was Active.

As a reminder, the ΔTm is the shift of the melting midpoint relative to a reference. In general, GI50 refers to the concentration that inhibits growth by half. The low end stands for greater sensitivity of the cells, the high end for lower sensitivity of the cells.
